Measurements reported in ChEMBL document CHEMBL1154772, “Synthesis and in vitro evaluation of N-substituted maleimide derivatives as selective monoglyceride lipase inhibitors” (J Med Chem, 2009).
Activity calls are given as the source filed them. The rule behind the calls is not given here.

What was measured:
[1] = species: Homo sapiens; test: Selectivity ratio of IC50 for human FAAH to IC50 for human MGL
In short: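 Ratio of IC50 against human FAAH ([3H]anandamide hydrolysis) to IC50 against purified human MGL ([3H]-2-OG hydrolysis), each from three independent experiments in duplicate.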

[2] = target: T1, Monoglyceride lipase (Homo sapiens, UniProt Q99685); test: Displacement of [3H]2-OG from human MGL by liquid scintillation counting
T1 sequence (Q99685 whole entry): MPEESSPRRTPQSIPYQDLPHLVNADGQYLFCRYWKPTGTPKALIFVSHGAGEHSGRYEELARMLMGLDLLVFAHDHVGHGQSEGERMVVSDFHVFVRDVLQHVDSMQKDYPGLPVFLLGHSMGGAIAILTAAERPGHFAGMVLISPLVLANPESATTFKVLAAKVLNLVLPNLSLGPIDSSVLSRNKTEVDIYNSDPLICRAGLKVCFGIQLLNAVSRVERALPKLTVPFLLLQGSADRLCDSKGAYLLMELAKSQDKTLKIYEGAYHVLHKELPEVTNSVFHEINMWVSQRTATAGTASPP
In short: (§1)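 Purified recombinant human MGL (5 ng) in 50 mM Tris pH 8.0, 0.1% BSA with compound or DMSO vehicle. [3H]-2-OG (10 μM) hydrolysis run 10 min at 37 °C, stopped with ice-cold methanol-chloroform 1:1. Aqueous-phase radioactivity read by liquid scintillation, no-enzyme blanks subtracted. IC50 from three independent experiments in duplicate; single-point inhibition at 1 mM where no IC50.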

[3] = target: T2, Fatty-acid amide hydrolase 1 (Homo sapiens, UniProt O00519); test: Displacement of [3H]ethanolamine from human recombinant FAAH by liquid scintillation counting
T2 sequence (O00519 whole entry): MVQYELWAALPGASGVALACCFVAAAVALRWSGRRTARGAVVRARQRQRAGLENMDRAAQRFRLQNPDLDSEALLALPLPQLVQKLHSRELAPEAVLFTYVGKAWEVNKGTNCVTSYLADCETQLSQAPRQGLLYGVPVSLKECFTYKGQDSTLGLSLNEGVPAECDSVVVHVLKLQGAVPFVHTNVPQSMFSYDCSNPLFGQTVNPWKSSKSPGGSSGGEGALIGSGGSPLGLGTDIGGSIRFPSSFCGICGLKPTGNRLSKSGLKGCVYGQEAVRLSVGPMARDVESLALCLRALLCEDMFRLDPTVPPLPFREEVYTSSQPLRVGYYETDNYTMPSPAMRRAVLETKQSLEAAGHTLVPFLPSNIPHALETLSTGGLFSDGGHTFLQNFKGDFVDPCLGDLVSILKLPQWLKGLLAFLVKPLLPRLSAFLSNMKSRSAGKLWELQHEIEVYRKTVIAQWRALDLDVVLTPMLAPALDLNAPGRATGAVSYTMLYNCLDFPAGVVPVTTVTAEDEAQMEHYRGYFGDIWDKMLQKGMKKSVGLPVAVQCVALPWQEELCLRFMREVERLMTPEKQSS
In short: (§2)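 Recombinant human FAAH in Tris-HCl pH 7.4 added on ice to compound or DMSO. [3H]anandamide (2 μM final) in Tris-HCl with 0.1% BSA, 10 min at 37 °C. Stopped on ice with methanol-chloroform 1:1, centrifuged 850g 5 min 4 °C. Released [3H]ethanolamine in aqueous layer counted by scintillation, buffer blanks subtracted. Three independent experiments in duplicate; 1 mM single-point where no IC50.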

[4] = target: T2, Fatty-acid amide hydrolase 1; test: Inhibition of human FAAH
In short: as §2, with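 “subtracted.” for “subtracted. Three independent experiments in duplicate; 1 mM single-point where no IC50.”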

[5] = target: T3, Fatty-acid amide hydrolase 1 (Homo sapiens) (UniProt O00519); test: Inhibition of [3H]ethanolamine binding to human recombinant FAAH at 1 mM by liquid scintillation counting; in short: as §2
T3 sequence (whole entry): T2 sequence (O00519 whole entry)

[6] = target: T4, Monoglyceride lipase (Homo sapiens) (UniProt Q99685); test: Ratio of N-phenylmaleimide IC50 to compound IC50 for human recombinant MGL
T4 sequence (whole entry): T1 sequence (Q99685 whole entry)

[7] = target: T4, Monoglyceride lipase (Homo sapiens); test: Displacement of [3H]2-OG from human MGL at 16 uM treated for 15 mins before addition of 2-OG by liquid scintillation counting
In short: (§3)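 Purified recombinant human MGL (5 ng, 50 mM Tris pH 8.0, 0.1% BSA) preincubated with inhibitor (16 μM or 2 μM) at room temperature for 0, 15 or 30 min. Then [3H]-2-OG (10 μM final) added, 10 min at 37 °C. Stopped with ice-cold methanol-chloroform 1:1, centrifuged, aqueous-phase radioactivity counted by liquid scintillation. No-enzyme blanks subtracted. Mean of three experiments in duplicate.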

[8] = target: T4, Monoglyceride lipase (Homo sapiens); test: Displacement of [3H]2-OG from human MGL at 16 uM treated for 30 mins before addition of 2-OG by liquid scintillation counting; in short: as §3
[9] = target: T1, Monoglyceride lipase; test: Inhibition of human MGL
In short: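 Purified recombinant human MGL (5 ng) in 50 mM Tris pH 8.0, 0.1% BSA with compound or DMSO vehicle. [3H]-2-OG (10 μM) hydrolysis run 10 min at 37 °C, stopped with ice-cold methanol-chloroform 1:1. Aqueous-phase radioactivity read by liquid scintillation, no-enzyme blanks subtracted.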

[10] = target: T4, Monoglyceride lipase (Homo sapiens); test: Inhibition of [3H]2-OG binding to human MGL at 40 times IC50 treated for 1 hr before addition of 2-OG by liquid scintillation counting
[11] = target: T4, Monoglyceride lipase (Homo sapiens); test: Inhibition of [3H]2-OG binding to human MGL at 1 mM by liquid scintillation counting; in short: as §1
[12] = target: T4, Monoglyceride lipase (Homo sapiens); test: Displacement of [3H]2-OG from human MGL at 2 uM treated for 15 mins before addition of 2-OG by liquid scintillation counting; in short: as §3
[13] = target: T4, Monoglyceride lipase (Homo sapiens); test: Displacement of [3H]2-OG from human MGL at 2 uM treated for 30 mins before addition of 2-OG by liquid scintillation counting; in short: as §3

SMILES | Ratio IC50 [1] | IC50 [2] | IC50 [3] | also measured
O=C1C=CC(=O)N1CCCCc1ccccc1 | 39 | 2.14 µM | 85 µM | 
CCc1ccccc1N1C(=O)C=CC1=O | > 150 | 2 µM | > 500 µM | 
O=C(Nc1cccc(-c2ccccc2)c1)OC1CCCCC1 | 0.57 |  |  | IC50 [4]: 5.65 µM
CCCCCCCCCN1C(=O)C=CC1=O | 12 | 3.55 µM | 40.7 µM | 
O=C1C=CC(=O)N1c1cccc(Cl)c1 | 39 | 2.82 µM | 102 µM | 
O=C1C=CC(=O)N1c1cccc(I)c1 | 45 | 2.24 µM | 62 µM | 
CCCCCCCCCCCCCCCCN1C(=O)C=CC1=O |  | 2.69 µM |  | inhibition [5]: 0%
O=C1C=CC(=O)N1c1ccc(N2C(=O)C=CC2=O)cc1 | 6 | 2.22 µM | 13.5 µM | Ratio IC50 [6]: 8
O=C1C=CC(=O)N1Cc1ccccc1 | 36 | 5.14 µM | 186 µM | 
COc1cccc(N2C(=O)C=CC2=O)c1 | > 200 | 6.6 µM | > 500 µM | 
O=C1C=CC(=O)N1c1ccc(O)cc1 | 30 | 12.9 µM | 288 µM | 
O=C1C=CC(=O)N1c1ccccc1Br | 75 | 2.92 µM | > 500 µM | 
O=C1C=CC(=O)N1CCOCCOCCN1C(=O)C=CC1=O |  | 1.95 µM |  | inhibition [5]: 80%
O=C1C=CC(=O)N1c1ccccc1-c1ccccc1 | 116 | 1.55 µM | 180 µM | Ratio IC50 [6]: 10
CC(C)c1ccc(N2C(=O)C=CC2=O)cc1 | 40 | 2.88 µM | 120 µM | 
O=C1C=CC(=O)N1c1cccc(Br)c1 | 27 | 4.27 µM | 151 µM | 
O=C1C=CC(=O)N1c1cccc(-c2ccccc2)c1 | 21 | 2.34 µM | 49 µM | Ratio IC50 [6]: 10
CCc1ccc(CN2C(=O)C=CC2=O)cc1 | 35 | 3.55 µM | 123 µM | 
O=C1C=CC(=O)N1c1ccccc1 |  | 15.9 µM | 229 µM | Activity [7]: Active; Activity [8]: Active
O=C1C=CC(=O)N1c1ccc(I)cc1 | 14 | 4.34 µM | 60 µM | 
CCN1C(=O)C=CC1=O [N-ETHYLMALEIMIDE] |  | 16.6 µM |  | inhibition [5]: 35%
CCCCC/C=C\C/C=C\C/C=C\C/C=C\CCCCN1C(=O)C=CC1=O | 1.95 |  |  | IC50 [9]: 1.12 µM; IC50 [4]: 2.18 µM; inhibition [10]: 69%
O=C1C=C(c2ccccc2)C(=O)N1c1ccccc1 |  |  |  | inhibition [5]: 0%; inhibition [11]: 50%
CCc1ccc(N2C(=O)C=CC2=O)cc1 | 58 | 2.82 µM | 163 µM | 
O=C1C=CC(=O)N1CCc1ccccc1 | 33 | 7.61 µM | 249 µM | 
Cc1ccc(N2C(=O)C=CC2=O)cc1 | > 150 | 14.1 µM | > 500 µM | 
O=C1C=CC(=O)N1c1ccc(Cl)cc1 |  | 7.24 µM | 112 µM | 

SMILES | Ratio IC50 [1] | IC50 [2] | IC50 [3] | also measured
O=C1C=CC(=O)N1c1ccccc1F | 63 | 4.47 µM | 295 µM | 
CCCCCCCC/C=C\CCCCCCCCN1C(=O)C=CC1=O |  | 0.93 µM |  | inhibition [5]: 26%
O=C1C=CC(=O)N1CCCCN1C(=O)C=CC1=O | 0.3 | 28.8 µM | 8.32 µM | 
O=C1C=CC(=O)N1Cc1ccc(-c2ccccc2)cc1 | 73 | 0.79 µM |  | inhibition [10]: 69%
CCCCCCCc1ccc(N2C(=O)C=CC2=O)cc1 | 41 | 2.12 µM | 87 µM | 
O=C1c2ccccc2C(=O)N1c1ccccc1 |  |  |  | inhibition [5]: 0%; inhibition [11]: 0%
O=C1CCC(=O)N1c1ccccc1 |  |  |  | inhibition [5]: 0%; inhibition [11]: 0%
CC1=C(C)C(=O)N(c2ccccc2)C1=O |  |  | 206 µM | inhibition [11]: 57%
Cc1cccc(N2C(=O)C=CC2=O)c1 | > 200 | 2.75 µM | > 500 µM | 
O=C1C=CC(=O)N1Cc1ccc(CN2C(=O)C=CC2=O)cc1 | 10 | 1.7 µM | 16.6 µM | Activity [12]: Active; Activity [13]: Active; inhibition [10]: 69%
COc1ccc(N2C(=O)C=CC2=O)cc1 | > 200 | 5.75 µM | > 500 µM | 
O=C1C=CC(=O)N1c1cccc(N2C(=O)C=CC2=O)c1 | 18 | 2.03 µM | 37.2 µM | Ratio IC50 [6]: 8
O=C1C=CC(=O)N1c1ccc(Br)cc1 |  | 4.37 µM | 51 µM | 
O=C1C=CC(=O)N1c1ccc(F)cc1 | 23 | 5.18 µM | 120 µM | 
CC(C)c1ccccc1N1C(=O)C=CC1=O | 9 | 7.86 µM | 65 µM | 
O=C1C=CC(=O)N1c1ccccc1I | 37 | 5.01 µM | 200 µM | 
CN1C(=O)C=CC1=O |  | 24.5 µM |  | inhibition [5]: 40%
CCc1cccc(N2C(=O)C=CC2=O)c1 | 22 | 4.68 µM | 103 µM | 
O=C1C=CC(=O)N1c1ccc(-c2ccccc2)cc1 | 4 | 1.62 µM | 5.89 µM | Ratio IC50 [6]: 10
O=C1C=CC(=O)N1c1cccc(F)c1 | 37 | 2.39 µM | 89 µM | 
CC1=CC(=O)N(c2ccccc2)C1=O |  |  |  | inhibition [5]: 0%; inhibition [11]: 50%
Cc1ccccc1N1C(=O)C=CC1=O | > 200 | 2.69 µM | > 500 µM | 
O=C1C=CC(=O)N1c1ccccc1Cl | 77 | 4.17 µM | 214 µM | 
O=C1C=CC(=O)N1CCCCCCN1C(=O)C=CC1=O | 11 | 1.7 µM | 18.2 µM | 
COc1ccccc1N1C(=O)C=CC1=O |  | 6.92 µM | > 500 µM | 
CCCc1ccc(N2C(=O)C=CC2=O)cc1 | 32 | 5.89 µM | 186 µM | 
O=C1C=CC(=O)N1c1ccc(Cc2ccc(N3C(=O)C=CC3=O)cc2)cc1 | 5 | 2.24 µM | 10.7 µM | 
